In the library only some 2.4% were active in any assay of this set; here they are far more common.
Tb MetRS inh – blocks T. brucei methionyl-tRNA synthetase activity; purified T. brucei MetRS, ATP depletion, Kinase-Glo luminescence; AID 624268; inhibition, % at 11.9 µM; 360,000 tested, 0.4% active;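 active = inhibition above a per-plate cutoff of the control wells' mean inhibition plus 3 SD, cut at about 5.5% in these data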;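 also: 0% = DMSO wells median and 100% = median of wells with control inhibitor compound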
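Material – parasite MetRS enzyme · Medium – HEPES-MgCl2-KCl buffer plus DTT, spermine, BSA, pyrophosphatase · Reagent – ATP, methionine and E. coli bulk tRNA substrates · Times – 15 min enzyme-compound preincubation, 2 h reaction, 10 min detection, 25 °C · Measured by – luminescence of leftover ATP · Evaluation – percent inhibition relative to median high and low control wells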
CSN inh – CSN deneddylation inhibition; Q92905; Purified CSN, SCF-Nedd8-OG deneddylation, fluorescence polarization; inhibition, % at 12.5 µM; 360,000 tested, 0.38% active;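 active = pattern-corrected inhibition above about 35%, with an unprinted fluorescence ratio check between 0.5 and 1.5, limit read from the data, passing the limit was not always enough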;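 also: 0% = enzyme with substrate and 100% = substrate without enzyme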
Target sequence (Q92905 whole entry, looked up, one chain of several): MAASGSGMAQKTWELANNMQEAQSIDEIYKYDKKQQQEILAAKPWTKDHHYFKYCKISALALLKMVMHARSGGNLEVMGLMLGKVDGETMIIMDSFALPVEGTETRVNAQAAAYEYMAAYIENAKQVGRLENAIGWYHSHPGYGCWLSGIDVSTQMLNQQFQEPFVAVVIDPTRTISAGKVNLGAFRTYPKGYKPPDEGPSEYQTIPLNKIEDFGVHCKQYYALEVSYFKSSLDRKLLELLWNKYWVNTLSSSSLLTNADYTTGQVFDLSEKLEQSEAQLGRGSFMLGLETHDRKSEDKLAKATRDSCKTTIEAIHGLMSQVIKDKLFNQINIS
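Assay system: purified human Csn5 enzyme expressed in HEK293T cells; Input: 0.24 nM Csn5 enzyme, final concentration; Reagent: 10 nM SCFSkp2-Nedd8OG; Compound dosing: 12.5 µM single point; Times: reaction 90 min, room temperature; Technique: fluorescence polarization readout.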
HNF4A DNA FP – change in binding of human HNF4 alpha to DNA. P41235. HNF4a-FITC DNA binding, fluorescence polarization, 1 h. activity change, % at 10 µM. 360,000 tested, 0.3% active; in the data active = activity change above about 30%, passing the limit was not always enough
Rpn11 inh – Rpn11 (human) deubiquitinase inhibition; O00487; human 26S proteasome, Ub4-pepOG fluorescence polarization; 20S core pre-blocked with epoxomicin; inhibition, % at 20 µM; 360,000 tested, 0.59% active; AID 588493;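 active = inhibition at 20 µM, scaled to each plate's controls, above about 33%, limit read from the data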
Neddylation inh – blocks human cullin neddylation. TR-FRET cullin neddylation, biochemical. AID 651699. P61081+Q13564. inhibition, % at 25 µM. 360,000 tested, 0.58% active; in the data active = inhibition above about 36%
PREPL inh – human PREPL enzyme inhibition; Q4J6C6; recombinant PREPL, fluorescence polarization activity-based probe; inhibition, % at 5.96 µM; 320,000 tested, 0.68% active; AID 2751; in the data active = inhibition above about 43%;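 also: 0% = enzyme with DMSO and 100% = wells lacking enzyme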
* marks the source's active call; other numbers are inactive results; x = no result given.

SMILES	Tb MetRS inh	CSN inh	HNF4A DNA FP	Rpn11 inh	Neddylation inh	PREPL inh
CN(C)c1ccc(-c2nc3cnccn3c2Nc2ccc3c(c2)OCCO3)cc1	0	-1	7	2	46*	40
O=C(C1CCC1)N1CCN(S(=O)(=O)c2ccc(Br)cc2Cl)CC1	0	0	-4	1	9	0
CCOC(=O)C1=C(CSc2nc(-c3ccccc3)ccc2C#N)OC(N)=C(C#N)C1c1ccccc1 (centres undefined)	0	39*	39*	x	29	-58
CCCSC1=N/C(=C\c2ccc3c(c2)OCO3)C(=O)S1	0	1	-2	14	9	-1
CO/N=C(\c1nonc1N)N1CCN(c2ccc([N+](=O)[O-])cc2Cl)CC1	7.0*	-3	-4	3	-43	17
O=C(C=CC(=O)OC1CCCCC1)OC1CCCCC1	0	-2	-5	1	-15	x
CCCCNS(=O)(=O)c1ccc2nc(SCC(=O)c3ccccc3OC)[nH]c2c1	13*	-7	2	4	-5	-4
CCCOc1ccc(C(=O)NNC(=S)NC(=O)c2ccco2)cc1	0	1	-2	10	59*	9
NC(=O)N/N=C/c1ccc(N2CCOCC2)s1	-1	5	71*	x	-18	6
COc1ccc(-c2cc(C(=O)N3CCCCCC3)c3ccccc3n2)c(OC)c1	0	0	-8	-6	42*	1
CC(C)OC(=O)c1nn2c(C(F)(F)F)cc(-c3ccco3)nc2c1Cl	-1	14	65*	x	10	0
CCN(CC(=O)NCc1cccs1)C(=O)/C=C/c1cccc(OC)c1OC	0	-8	-1	-4	46*	5
CC1(C)N=C(N)N=C(N)N1c1cc(Cl)ccc1Cl	0	-3	1	-4	13	x
CCCC(C(=O)O)N1C(=O)/C(=C/c2cccn2C)SC1=S (centres undefined)	0	89*	115	x	-46	12
CC1=C(C(=O)N(C)C)CC(CC(=O)NCc2cccs2)C(=O)N1CCC1=CCCCC1 (centres undefined)	-1	-3	3	-8	1	x
O=C1NC(=S)S/C1=C\c1ccc(SCc2ccco2)o1	1	56	-21	182*	-4	29
CC(=O)c1cc(NC(=O)c2ccc(C)cc2)c(=O)oc1/C=C/N(C)C	0	61*	96*	x	-79	8
CCN(C(=O)COC(=O)CCC(=O)c1ccc(C)cc1)c1c(N)n(Cc2ccccc2)c(=O)[nH]c1=O	0	2	-5	5	4	x
COc1cc(/C=N/N2C(=O)CSC2=S)ccc1O	0	19	21	49*	-12	-34
Cc1cccn2c(=O)c(/C=N/O)c(NCc3ccccc3)nc12	1	-5	3	-4	43*	7
Nc1ncnc2c1ncn2[C@@H]1O[C@H](COS(=O)(=O)O)[C@@H](O)[C@H]1O	0	-4	-2	-4	69*	13
N#C/C(=C(/O)CCl)c1nc2ccccc2[nH]1	0	6	1	13	12	50*
CN(Cc1nccs1)C(=O)c1cc(COc2cccc3cnccc23)on1	0	3	1	-2	57*	5
O=C(NCc1ccco1)Nc1ccc2nsnc2c1	-1	0	0	11	50*	-5
C1C2CC3C1C3C2=NN=C1C2CC3C(C2)C13	0	0	5	7	-10	x
SMILES	Tb MetRS inh	CSN inh	HNF4A DNA FP	Rpn11 inh	Neddylation inh	PREPL inh
Cc1cc2nc(-c3cccc(Cl)c3)c(Cc3cccc(Cl)c3)n2c(C)c1Br	0	7	6	x	-93	x
CN(/N=C/c1ccncc1)c1cnn(-c2ccc(F)c(Cl)c2)c(=O)c1Cl	0	44*	-2	22	26	-4
NC(=O)c1c(NC(=O)c2ccco2)sc2c1CCC2	-1	0	2	-8	-65	8
Cc1cc(C)nc(Sc2ccc(/C=C(\C#N)C(=O)Nc3ccccc3)o2)n1	0	9	71*	13	-27	-3
C=CCN(CC=C)C(=O)C1c2ccccc2Oc2ccccc21	0	3	1	-2	4	x
C#CCOCCOCCOCCNc1nc(N2CCN(C(=O)CCCCCCCCCCNC(=O)[C@H]([C@@H](C)CC)n3cc(CCCCN=C(N)N)nn3)CC2)nc(N2CCN(C(=O)CCCCCCCCCCNC(=O)[C@H](CCCN=C(N)N)n3cc(C[C@@H](C)CC)nn3)CC2)n1	x	x	x	x	x	69*
Cc1ccc(F)c(S(=O)(=O)NC(=O)C2(C)CCN2C(=O)Cc2ccsc2)c1 (centres undefined)	0	-2	3	-8	-2	x
N#C/C(=C(/O)c1ccc(Br)s1)c1nc2ccccc2[nH]1	0	2	9	2	-7	-9
CCN(CC)c1ccc(C=C2SC(=S)NC2=O)cc1	0	-74	5	x	-403	x
COc1ccc(CN2CC[C@@H]3CN(C(C)=O)[C@H](c4ccccc4Br)C[C@@H]32)cc1	-1	161*	1	6	-11	x
O=C(Nc1cccc(O)c1)N1CCOCC1	0	-2	0	-4	-3	-3
Cc1ccc(CNc2ccc3nnc(-c4ccccc4)n3n2)cc1	0	38*	3	4	-2	0
Cc1cc(OCC(=O)Nc2c(C(C)C)cccc2C(C)C)no1	0	9	3	16	8	x
CC(=O)c1sc2nc(-c3ccco3)ccc2c1N	1	37	-22	-5	82*	17
CC(C)C(C(=O)O)N1C(=O)/C(=C/c2cccn2C)SC1=S (centres undefined)	1	66*	88*	x	-55	-5
CCOc1cc(/C=C(\C#N)c2[nH]nc(N)c2C#N)ccc1O	0	6	2	16	3	52*
COc1ccc2nc(NC(=O)c3ccco3)sc2c1	-1	0	1	-7	48*	-5
COc1ccc(NC(=O)c2cc(-c3ccco3)nc3ccccc23)cc1S(=O)(=O)N1CCOCC1	-1	40	-29	1	7	12
Cc1ccc(-c2noc(CCCC(=O)NCC3CCCO3)n2)cc1 (centres undefined)	0	-1	4	8	-1	20
O=C1Cc2ccccc2C(=O)N1	22*	35*	3	x	36	x
CN(Cc1ccc(Cl)cc1)C(=O)c1[nH]c(C(F)(F)F)nc1-c1ccccc1	0	1	0	0	7	x
O=C(O)C1=CCC=CC1C(=O)O (centres undefined)	0	18	-29	-15	3	x

Screening data from PubChem BioAssay.
